What was measured:
[1] = Induction of apoptosis in mouse Ba/F3 NPM-ALK cells at 50 nM after 48 hrs by annexin V assay; type: functional
How it was run: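 Parental Ba/F3 (with IL-3), Ba/F3 NPM-ALK or SU-DHL-1 cells treated with 50 nM or DMSO for 48 h. Annexin V/7-AAD staining read by flow cytometry; percent Annexin V-positive cells counted.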

[2] = target: Nucleophosmin (Mus musculus) (UniProt Q61937); assay: Inhibition of NPM-ALK in mouse Ba/F3 NPM-ALK cells at 50 nM; type: cell-based; details: TDE = time-dependent effect
[3] = target: Signal transducer and activator of transcription 3 (Homo sapiens) (UniProt P40763); assay: Inhibition of STAT3 in human Karpas299 cells at 50 nM; type: cell-based; details: KARPAS-299, TDE = time-dependent effect
How it was run: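 Ba/F3 NPM-ALK or Karpas-299 cells held at 50 nM for times from 15 min onward. Phospho-NPM-ALK and phospho-STAT3 read by Western blot.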

[4] = Elimination half life in human Karpas299 cells xenografted SCID beige mouse at 20 mg/kg, po; type: ADME, organism-based, KARPAS-299; set-up: dose 20 mg/kg, route oral; details: in vivo
How it was run: (§1)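 Mice given a single oral dose of 20 mg/kg as a solution in 10% 1-methyl-2-pyrrolidinone/90% PEG 300. Plasma levels measured to give Cmax, bioavailability and elimination half-life.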

[5] = Bioavailability in human Karpas299 cells xenografted SCID beige mouse at 20 mg/kg; type: ADME, organism-based, KARPAS-299; details: in vivo; how it was run: as §1
[6] = Antiproliferative activity against mouse Ba/F3 NPM-ALK cells assessed as luciferase expression after 2 to 3 days; type: functional, cell-based
How it was run: (§2)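 Ba/F3 cells carrying luciferase, either parental (with IL-3) or transformed by NPM-ALK or TEL-kinase fusions, 25,000 per well with serial dilutions or DMSO for 2–3 days. Bright-Glo luminescence taken as proliferation/survival. IC50 from curve fit.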

[7] = Cytotoxicity against mouse parental Ba/F3 cells assessed as luciferase expression up to 1 uM after 2 to 3 days; type: cell-based; details: baf3; how it was run: as §2
KARPAS-299 = assay: Antiproliferative activity against human Karpas299 cells assessed as luciferase expression after 72 hrs; type: functional, cell-based; details: KARPAS-299, 72 h
How it was run: (§3)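 Luciferase-expressing Karpas-299 or SU-DHL-1 cells, 25,000 per well, exposed to serial dilutions or DMSO for 72 h. Bright-Glo luminescence normalized to DMSO wells as percent survival. IC50 from curve fit.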

SU-DHL-1 = assay: Antiproliferative activity against human SUDHL1 cells assessed as luciferase expression after 72 hrs; type: functional, cell-based; details: SU-DHL-1, 72 h; how it was run: as §3
[8] = target: Nucleophosmin (Mus musculus) (UniProt Q61937); assay: Inhibition of NPM-ALK autophosphorylation in mouse Ba/F3 NPM-ALK cells after 4 hrs; type: cell-based
How it was run: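 Ba/F3 NPM-ALK cells exposed to a range of concentrations for 4 h. NPM-ALK autophosphorylation read by Western blot. IC50 from quantified band intensities.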

BaF3 = assay: Inhibition of mouse wild type BaF3/WT Luc+ cell proliferation; type: functional, cell-based; how it was run: as §2
[9] = target: T1, Signal transducer and activator of transcription 5A (Homo sapiens) (UniProt P42229); assay: Inhibition of STAT5 phosphorylation in human Karpas299 cells; type: cell-based; details: KARPAS-299
T1 sequence (whole entry): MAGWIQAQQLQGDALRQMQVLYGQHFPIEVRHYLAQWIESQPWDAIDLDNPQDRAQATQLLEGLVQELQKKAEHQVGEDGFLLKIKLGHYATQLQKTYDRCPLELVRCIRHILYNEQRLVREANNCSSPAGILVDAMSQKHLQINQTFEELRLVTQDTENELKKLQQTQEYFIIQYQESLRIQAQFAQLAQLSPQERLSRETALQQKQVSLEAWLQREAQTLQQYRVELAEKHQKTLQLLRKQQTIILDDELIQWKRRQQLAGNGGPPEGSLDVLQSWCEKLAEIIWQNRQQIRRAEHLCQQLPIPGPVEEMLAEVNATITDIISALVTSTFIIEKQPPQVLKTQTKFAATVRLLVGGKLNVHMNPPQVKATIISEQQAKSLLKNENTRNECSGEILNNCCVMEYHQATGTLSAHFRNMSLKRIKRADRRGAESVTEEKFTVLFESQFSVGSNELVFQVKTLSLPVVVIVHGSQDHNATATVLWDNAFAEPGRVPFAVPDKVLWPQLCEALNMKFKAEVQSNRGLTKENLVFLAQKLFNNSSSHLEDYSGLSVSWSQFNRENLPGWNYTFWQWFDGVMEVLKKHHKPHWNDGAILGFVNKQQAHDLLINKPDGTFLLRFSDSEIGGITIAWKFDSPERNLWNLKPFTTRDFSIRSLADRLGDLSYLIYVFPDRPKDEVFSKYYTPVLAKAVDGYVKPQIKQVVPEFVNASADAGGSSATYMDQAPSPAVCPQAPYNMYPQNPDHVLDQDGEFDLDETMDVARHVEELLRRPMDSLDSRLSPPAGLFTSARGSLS
How it was run: (§4)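 Ba/F3 NPM-ALK, Karpas-299 or SU-DHL-1 cells treated for 4 h with DMSO or increasing concentrations. STAT3 and STAT5 phosphorylation read by Western blot of lysates.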

[10] = target: Signal transducer and activator of transcription 3 (Mus musculus) (UniProt P42227); assay: Inhibition of STAT3 phosphorylation in mouse Ba/F3 NPM-ALK cells; type: cell-based; how it was run: as §4
[11] = target: Signal transducer and activator of transcription 3 (Homo sapiens) (UniProt P40763); assay: Inhibition of STAT3 phosphorylation in human Karpas299 cells; type: cell-based; details: KARPAS-299; how it was run: as §4
[12] = target: Signal transducer and activator of transcription 3 (Homo sapiens) (UniProt P40763); assay: Inhibition of STAT3 phosphorylation in human SUDHL1 cells; type: cell-based; how it was run: as §4
[13] = target: T2, Signal transducer and activator of transcription 5A (Mus musculus) (UniProt P42230); assay: Inhibition of STAT5 phosphorylation in mouse Ba/F3 NPM-ALK cells; type: cell-based; how it was run: as §4
T2 sequence (whole entry): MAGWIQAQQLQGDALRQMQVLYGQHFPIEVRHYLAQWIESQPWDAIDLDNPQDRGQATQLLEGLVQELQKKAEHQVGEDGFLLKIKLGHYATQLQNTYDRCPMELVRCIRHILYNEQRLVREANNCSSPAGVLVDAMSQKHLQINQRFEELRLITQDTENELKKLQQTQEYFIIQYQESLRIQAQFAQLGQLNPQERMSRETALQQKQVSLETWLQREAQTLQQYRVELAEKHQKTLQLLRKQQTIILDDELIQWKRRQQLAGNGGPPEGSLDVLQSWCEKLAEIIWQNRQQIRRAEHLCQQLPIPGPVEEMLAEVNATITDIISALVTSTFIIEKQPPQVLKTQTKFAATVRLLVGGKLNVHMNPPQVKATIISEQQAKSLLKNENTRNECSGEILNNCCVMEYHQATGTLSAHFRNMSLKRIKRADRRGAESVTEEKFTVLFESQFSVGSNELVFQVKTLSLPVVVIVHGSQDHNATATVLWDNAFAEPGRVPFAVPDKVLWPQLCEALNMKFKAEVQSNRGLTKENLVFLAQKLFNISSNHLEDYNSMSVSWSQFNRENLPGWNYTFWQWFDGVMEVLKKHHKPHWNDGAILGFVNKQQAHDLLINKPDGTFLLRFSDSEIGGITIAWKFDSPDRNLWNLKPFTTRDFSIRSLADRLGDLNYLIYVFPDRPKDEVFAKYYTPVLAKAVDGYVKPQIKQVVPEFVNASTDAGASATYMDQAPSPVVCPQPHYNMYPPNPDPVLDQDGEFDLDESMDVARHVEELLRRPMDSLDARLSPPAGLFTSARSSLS

[14] = target: T1, Signal transducer and activator of transcription 5A (Homo sapiens); assay: Inhibition of STAT5 phosphorylation in human SUDHL1 cells; type: cell-based; how it was run: as §4

Chain of Signal transducer and activator of transcription 3 (Homo sapiens) (P40763 whole entry): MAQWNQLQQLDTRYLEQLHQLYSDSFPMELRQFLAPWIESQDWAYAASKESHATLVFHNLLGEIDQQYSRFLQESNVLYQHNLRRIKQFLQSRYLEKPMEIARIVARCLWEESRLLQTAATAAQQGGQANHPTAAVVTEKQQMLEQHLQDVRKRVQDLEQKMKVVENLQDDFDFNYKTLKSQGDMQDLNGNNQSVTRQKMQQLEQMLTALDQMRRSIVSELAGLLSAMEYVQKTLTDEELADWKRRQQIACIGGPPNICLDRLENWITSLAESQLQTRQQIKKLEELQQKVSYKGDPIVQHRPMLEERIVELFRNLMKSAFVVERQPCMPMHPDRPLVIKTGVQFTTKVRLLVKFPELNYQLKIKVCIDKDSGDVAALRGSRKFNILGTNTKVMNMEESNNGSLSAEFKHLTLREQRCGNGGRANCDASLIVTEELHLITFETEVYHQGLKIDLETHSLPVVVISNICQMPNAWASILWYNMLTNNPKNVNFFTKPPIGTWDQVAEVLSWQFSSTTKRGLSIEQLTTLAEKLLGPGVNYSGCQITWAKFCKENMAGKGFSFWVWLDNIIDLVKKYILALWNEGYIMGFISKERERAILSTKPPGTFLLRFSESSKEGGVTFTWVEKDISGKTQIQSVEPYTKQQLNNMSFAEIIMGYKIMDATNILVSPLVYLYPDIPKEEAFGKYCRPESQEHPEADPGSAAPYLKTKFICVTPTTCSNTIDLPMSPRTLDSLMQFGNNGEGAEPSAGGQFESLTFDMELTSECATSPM
Chain of Nucleophosmin (Mus musculus) (Q61937 whole entry): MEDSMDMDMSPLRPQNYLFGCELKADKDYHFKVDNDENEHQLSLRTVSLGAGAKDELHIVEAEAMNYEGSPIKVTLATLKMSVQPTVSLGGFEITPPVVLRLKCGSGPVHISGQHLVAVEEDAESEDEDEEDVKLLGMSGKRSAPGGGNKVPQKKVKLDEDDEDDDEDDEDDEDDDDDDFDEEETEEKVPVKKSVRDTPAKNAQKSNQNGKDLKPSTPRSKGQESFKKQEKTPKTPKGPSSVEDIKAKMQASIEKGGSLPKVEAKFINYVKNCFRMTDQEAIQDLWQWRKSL
Chain of Signal transducer and activator of transcription 3 (Mus musculus) (P42227 whole entry): as the sequence (P40763 whole entry) above, with E760D counted along it

Compound: COc1cc(N2CCC(N3CCN(C)CC3)CC2)ccc1Nc1ncc(Cl)c(Nc2ccccc2S(=O)(=O)C(C)C)n1 [TAE-684]
- Activity [1]: 85%
- Activity [2]: tde
- Activity [3]: tde
- half-life [4]: 12 h
- bioavailability [5]: 60%
- IC50 [6]: 3 nM
- Activity [7]: Not Active
- IC50 (KARPAS-299): 3 nM
- IC50 (SU-DHL-1): 2 nM
- Activity [8]: Dose-dependent effect
- IC50 (BaF3): 2750 nM
- Activity [9]: Dose-dependent effect
- Activity [10]: Dose-dependent effect
- Activity [11]: Dose-dependent effect
- Activity [12]: Dose-dependent effect
- Activity [13]: Dose-dependent effect
- Activity [14]: Dose-dependent effect

From ChEMBL document CHEMBL1156430, “Identification of NVP-TAE684, a potent, selective, and efficacious inhibitor of NPM-ALK” (Proc Natl Acad Sci U S A, 2007)
